How the values were obtained:
[1] = melting temperature; fluorescence melt of hairpins on a sequencing array, two-state fit, raised by 9.35 °C to match UV melts; settings: sodium 0.088 M
Outline: (§1)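 In 50 mM Na-HEPES pH 8.0 containing 25 mM NaCl, hairpins from the library on a sequenced MiSeq flow cell were imaged for Cy3 fluorescence at 2.5 °C steps up to 60 °C, with Cy3 and quencher oligos annealed. After normalisation to pre-quench Cy3 and to control constructs, two-state fits with bootstrapping gave melting temperature and folding enthalpy. Four replicates were combined by inverse-variance weighting, and fitted temperatures were shifted up by 9.35 °C to match UV melts.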

[2] = folding enthalpy; higher = less favourable; fluorescence melt of hairpins on a sequencing array, two-state fit; settings: sodium 0.088 M
Outline: as §1

Row | Sequence | Tm [1] [°C] | folding enthalpy [2] [kcal/mol]
1 | GTGGTTGGAAACAACCAC (((((((....))))))) | 65.7 | -44.5
2 | GCGACTTCGAAAGAACGC (((..(((....)))))) | 36.7 | -22.4
3 | GATCCTCATTAGGATC ((((((....)))))) | 51.1 | -33.8
4 | GCTGGCGAAAGCCGGAGC ((((((....)))..))) | 56.4 | -11.4
5 | GCCAGGGGAAACCCCGGC (((.(((....))).))) | 59.8 | -38.6
6 | GAGCTACGAAAGTACTC (((.(((....)))))) | 39.1 | -21.3
7 | GCAAAGCGAAAGCATGGC ((.(.((....)).).)) | 38.3 | -10.3
8 | GCGTACGTACGC ((((....)))) | 55.3 | -29.9
9 | GATCAAGCTTTGATC ((((((...)))))) | 43.4 | -29.5
10 | GCTCAGGGAAACCTAAGC (((.(((....))).))) | 34.1 | -20.6
11 | GATCCCACGGGGGATC ((((((....)))))) | 61.3 | -35.8
12 | GTGGAAGGAAACTTTCAC (((.(((....))).))) | 43.2 | -33
13 | GATCGGTGCGCCGATC ((((((....)))))) | 66.9 | -36.9
14 | GTCGCCGAAAGGCCGGAC ((((((....)))..))) | 41.6 | -13.1
15 | GCCGTCACGAAAGTGGGC (((..(((....)))))) | 48.5 | -19.5
16 | GATCAACGGTTGATC ((((((...)))))) | 44.7 | -40.3
17 | GGAGGTGGAAACACCCCC ((.((((....)))).)) | 49.1 | -18.7
18 | GTAATCGAAAGATGGTAC ((((((....)))..))) | 25 | -12.8
19 | GTCTATTCGAAAGAAGAC (((..(((....)))))) | 23.8 | -8.48
20 | GGCGACGGAAACGTTGCC (((.(((....))).))) | 65 | -48.8
21 | GTCGAGGGAAACCTCGGC (.(((((....))))).) | 57.3 | -35.8
22 | GCCTAGCGAAAGCCAGGC ((((.((....)).)))) | 62.2 | -29.4
23 | GCGGACGGAAACACCCGC ((((..(....)..)))) | 41.9 | -26.9

Row | Sequence | Tm [1] [°C] | folding enthalpy [2] [kcal/mol]
24 | CGGGTCGGAAACGACCG (((.(((....)))))) | 61.7 | -11.4
25 | GTGGTGGGAAACTGCCAC ((((..(....)..)))) | 49.1 | -29.2
26 | GAGTGCGGAAACGCATTC ((.((((....)))).)) | 51.9 | -23.8
27 | GTGACCCGAAAGGGACAC (((.(((....))).))) | 61.8 | -40.2
28 | GCGAAAATCGC ((((...)))) | 45 | -14.1
29 | GATCAGACGCTGATC ((((((...)))))) | 47.7 | -34.2
30 | GATCTAGAAGTAGATC ((((((....)))))) | 39.9 | -27.6
31 | GGTCGAACGAAAGTTACC (((..(((....)))))) | 26.6 | -11.7
32 | GGTCGCGAAAGCGGAACC ((((((....)))..))) | 47.8 | -15.3
33 | GATCCGAAGACGGATC ((((((....)))))) | 54.7 | -37
34 | GTATGCGAAAGCAATAC ((((((....))).))) | 49.4 | -20.3
35 | CGCGGACAACTCCGCG ((((((....)))))) | 64.9 | -31.9
36 | GATCCTGACCAGGATC ((((((....)))))) | 56.5 | -45.1
37 | GAAGTGGGAAACCGCTTC ((((.((....)).)))) | 51.6 | -31.4
38 | GCCTACGAAAGTATTGGC ((((((....)))..))) | 43.4 | -20.5
39 | GGCGGTGGAAACGTCGCC ((((..(....)..)))) | 53.9 | -33.8
40 | GGAGACCGAAAGGTTCC (((.(((....)))))) | 48 | -22.5
41 | GTATCTGAAAAGATAC ((((((....)))))) | 49.2 | -33.2
42 | GGAGTGGGAAACCACCCC ((.((((....)))).)) | 47.1 | -21.5
43 | CGGGGGAAACCCCG (((((....))))) | 68.5 | -21.8
44 | GCGATAGGAAACTATCAC (.(((((....))))).) | 35.9 | -18.4
45 | GGTTAACCGAAAGGTACC (((..(((....)))))) | 38 | -17.4
46 | GTATGGACGAAAGTCTAC (((..(((....)))))) | 29.2 | -10.9
